Data: ChEMBL document CHEMBL5046219, “Optimization of N-Phenylpropenoyl-l-amino Acids as Potent and Selective Inducible Nitric Oxide Synthase Inhibitors for Parkinson's Disease” (J Med Chem, 2021)
Activity calls are given as the source filed them. The calls are words filed in the database; no cut-off is given here.

Legend:
[1] = Effective permeability of compound in PBS buffer at pH 7.4 at 200 uM incubated for 17 hrs by PAMPA-BBB assay; format: ADME; settings: read-out: Peff
How it was run: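 PAMPA-BBB: the donor filter was coated with porcine brain lipid (20 mg/mL in dodecane). Compound was loaded at 200 μM in 10 mM PBS pH 7.4, with PBS as acceptor. Plates were incubated 17 h at 25 °C in saturated humidity with 100 rpm orbital shaking. Donor and acceptor concentrations were read by UV and Pe was calculated from the flux equation. Values are the mean of triplicates with SD.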

Nitric oxide synthase 3 = target: T1, Nitric oxide synthase 3 (Homo sapiens, UniProt P29474); test: Inhibition of human eNOS assessed as reduction in L-[3H]-citrulline level using L-[3H]-arginine as substrate incubated for 1 hr
T1 sequence (P29474 whole entry): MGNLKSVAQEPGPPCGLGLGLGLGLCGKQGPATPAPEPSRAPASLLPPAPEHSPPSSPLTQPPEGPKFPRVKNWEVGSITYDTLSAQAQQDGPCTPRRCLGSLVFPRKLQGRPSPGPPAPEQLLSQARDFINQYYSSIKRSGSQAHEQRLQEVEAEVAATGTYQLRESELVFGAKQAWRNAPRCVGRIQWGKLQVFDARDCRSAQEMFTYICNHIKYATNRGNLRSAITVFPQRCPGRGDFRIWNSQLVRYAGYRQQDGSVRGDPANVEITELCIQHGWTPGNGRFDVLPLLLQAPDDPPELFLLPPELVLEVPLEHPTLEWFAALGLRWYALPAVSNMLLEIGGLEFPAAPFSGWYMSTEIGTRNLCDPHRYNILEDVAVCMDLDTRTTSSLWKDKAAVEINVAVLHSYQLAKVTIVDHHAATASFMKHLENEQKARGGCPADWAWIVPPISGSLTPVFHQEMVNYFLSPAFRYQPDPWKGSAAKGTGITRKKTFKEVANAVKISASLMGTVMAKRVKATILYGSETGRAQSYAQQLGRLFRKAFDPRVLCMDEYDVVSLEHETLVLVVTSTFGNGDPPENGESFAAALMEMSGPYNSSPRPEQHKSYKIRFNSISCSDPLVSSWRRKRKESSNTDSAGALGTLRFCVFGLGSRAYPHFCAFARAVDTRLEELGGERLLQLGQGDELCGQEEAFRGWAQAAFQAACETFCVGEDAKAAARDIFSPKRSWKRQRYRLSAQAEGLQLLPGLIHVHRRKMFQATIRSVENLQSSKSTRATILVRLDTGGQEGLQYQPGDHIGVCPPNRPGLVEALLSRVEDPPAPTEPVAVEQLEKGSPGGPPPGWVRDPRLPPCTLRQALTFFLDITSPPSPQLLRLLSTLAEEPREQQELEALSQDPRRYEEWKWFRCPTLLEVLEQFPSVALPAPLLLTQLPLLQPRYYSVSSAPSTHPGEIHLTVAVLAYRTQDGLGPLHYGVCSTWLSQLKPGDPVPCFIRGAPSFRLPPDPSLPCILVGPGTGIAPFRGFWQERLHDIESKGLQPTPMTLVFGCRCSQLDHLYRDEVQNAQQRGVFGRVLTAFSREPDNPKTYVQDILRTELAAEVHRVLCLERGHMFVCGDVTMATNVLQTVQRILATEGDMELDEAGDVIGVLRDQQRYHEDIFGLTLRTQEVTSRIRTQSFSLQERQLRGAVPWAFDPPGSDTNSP

Nitric oxide synthase 1 = Nitric oxide synthase 1 (Homo sapiens, UniProt P29475); test: Inhibition of human nNOS assessed as reduction in L-[3H]-citrulline level using L-[3H]-arginine as substrate incubated for 1 hr
Homo sapiens = species: Homo sapiens; test: Selectivity ratio of IC50 for human eNOS to IC50 for human iNOS
How it was run: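 Human iNOS, eNOS or nNOS was incubated 1 h at 37 °C in 50 mM HEPES with 10 nM [3H]arginine and [14C]citrulline internal standard. Cofactors were NADP⁺, G6P, G6P dehydrogenase, MgCl2, FAD, FMN and BH4. eNOS and nNOS reactions also contained 25 nM calmodulin, 0.5 mM CaCl2 and 3.5 mM glutathione. Reactions were stopped with MES and passed through cation exchange resin, and [3H]citrulline was counted. Background was set with 10 μM AMT. IC50 values came from eight concentrations (0.01–10 μM), in three repeated experiments.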

[2] = target: Nitric oxide sythases; iNOS & nNOS (Homo sapiens) (UniProt P29475+P35228); test: Selectivity ratio of IC50 for human nNOS to IC50 for human iNOS; format: protein assay
How it was run: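 Human nNOS and human iNOS each converting [³H]arginine (10 nM) to [³H]citrulline, with [¹⁴C]citrulline (80−120 nM) as internal standard, in 50 mM HEPES at 37 °C for 1 h. Cofactors were NADP⁺, G6P/G6PDH, MgCl₂, FAD, FMN and BH₄; nNOS also had calmodulin, CaCl₂ and glutathione. Eight concentrations (0.01−10 μM). Stopped with MES, passed over cation-exchange resin, filtrate counted. Background set with 10 μM AMT. Each IC50 from a curve, repeated three times.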

BV-2 = test: Anti-neuroinflammation in mouse BV-2 cells assessed as inhibition of LPS-induced NO production at 1 uM preincubated for 6 hrs followed by LPS addition measured after 24 hrs by Griess reagent based assay; format: functional
How it was run: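 BV-2 murine microglia were grown in DMEM with 10% FBS at 37 °C and 5% CO2, then seeded at 5 × 10³ cells/well. After 24 h, compound was added at 1 μM. LPS (500 ng/mL) followed 6 h later. After a further 24 h, medium was collected and NO was read at 540 nm with a colorimetric NO detection kit.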

[3] = target: Nitric oxide synthase, inducible (Homo sapiens, UniProt P35228); test: Inhibition of human iNOS assessed as reduction in L-[3H]-citrulline level using L-[3H]-arginine as substrate incubated for 1 hr
[4] = AUC (0 to infinity) in Balb/c mouse blood at 30 mg/kg, po administered as single dose measured upto 24 hrs by LC-MS analysis; format: ADME, organism-based; parameters: route oral, dose 30 mg/kg, time <=24
How it was run: (§1)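 Male BALB/c mice were fasted 16 h and then given a single intragastric dose of 30 mg/kg. Blood and brain were collected after decapitation at 5, 10, 15 and 30 min and at 1, 2, 6, 8, 12 and 24 h. Plasma was obtained by centrifugation and brains were homogenized in saline. Samples underwent methanol protein precipitation and single-quadrupole LC-MS on a C18 column at 30 °C, using isocratic 40% acetonitrile with 0.1% formic acid.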

[5] = Cmax in Balb/c mouse brain at 30 mg/kg, po administered as single dose measured upto 24 hrs by LC-MS analysis; format: ADME, organism-based; parameters: route oral, dose 30 mg/kg, time <=24; how it was run: as §1
[6] = Half life in Balb/c mouse blood at 30 mg/kg, po administered as single dose measured upto 24 hrs by LC-MS analysis; format: ADME, organism-based; how it was run: as §1
[7] = Half life in Balb/c mouse brain at 30 mg/kg, po administered as single dose measured upto 24 hrs by LC-MS analysis; format: ADME, organism-based; how it was run: as §1
[8] = AUC (0 to infinity) in Balb/c mouse brain at 30 mg/kg, po administered as single dose measured upto 24 hrs by LC-MS analysis; format: ADME, organism-based; parameters: route oral, dose 30 mg/kg, time <=24; how it was run: as §1
[9] = Cmax in Balb/c mouse blood at 30 mg/kg, po administered as single dose measured upto 24 hrs by LC-MS analysis; format: ADME, organism-based; parameters: route oral, dose 30 mg/kg, time <=24; how it was run: as §1

Nitric oxide synthase, inducible, sequence (P35228 whole entry): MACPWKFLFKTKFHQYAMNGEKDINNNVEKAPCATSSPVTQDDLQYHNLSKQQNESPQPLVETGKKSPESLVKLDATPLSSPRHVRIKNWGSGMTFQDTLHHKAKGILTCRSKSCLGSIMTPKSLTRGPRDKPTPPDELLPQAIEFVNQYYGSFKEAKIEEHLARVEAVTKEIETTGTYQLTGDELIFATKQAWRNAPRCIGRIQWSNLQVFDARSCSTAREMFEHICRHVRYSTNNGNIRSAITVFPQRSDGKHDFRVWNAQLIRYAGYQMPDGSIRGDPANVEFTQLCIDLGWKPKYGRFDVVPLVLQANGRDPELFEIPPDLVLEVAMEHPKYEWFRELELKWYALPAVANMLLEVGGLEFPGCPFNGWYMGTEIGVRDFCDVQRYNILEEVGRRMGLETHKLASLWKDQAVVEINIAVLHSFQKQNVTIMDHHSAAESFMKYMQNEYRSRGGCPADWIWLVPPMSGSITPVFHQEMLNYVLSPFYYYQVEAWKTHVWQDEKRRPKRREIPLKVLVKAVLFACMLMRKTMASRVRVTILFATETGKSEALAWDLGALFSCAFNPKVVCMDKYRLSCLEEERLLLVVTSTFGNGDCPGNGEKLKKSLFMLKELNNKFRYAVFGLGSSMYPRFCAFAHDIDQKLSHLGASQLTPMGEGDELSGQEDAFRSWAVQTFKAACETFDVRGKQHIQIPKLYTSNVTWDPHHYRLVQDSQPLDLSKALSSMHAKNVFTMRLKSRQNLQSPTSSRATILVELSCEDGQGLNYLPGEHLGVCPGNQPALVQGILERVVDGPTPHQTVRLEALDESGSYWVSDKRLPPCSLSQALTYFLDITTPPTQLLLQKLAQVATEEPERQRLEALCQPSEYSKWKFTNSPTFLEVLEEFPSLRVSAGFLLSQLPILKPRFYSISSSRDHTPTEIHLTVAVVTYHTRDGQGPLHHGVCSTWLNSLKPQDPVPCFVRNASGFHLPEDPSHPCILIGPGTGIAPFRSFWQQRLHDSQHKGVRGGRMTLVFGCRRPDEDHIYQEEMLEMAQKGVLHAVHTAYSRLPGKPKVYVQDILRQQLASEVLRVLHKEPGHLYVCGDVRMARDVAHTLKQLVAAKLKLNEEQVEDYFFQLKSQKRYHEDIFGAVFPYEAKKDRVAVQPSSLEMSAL
Nitric oxide synthase 1, sequence (P29475 whole entry): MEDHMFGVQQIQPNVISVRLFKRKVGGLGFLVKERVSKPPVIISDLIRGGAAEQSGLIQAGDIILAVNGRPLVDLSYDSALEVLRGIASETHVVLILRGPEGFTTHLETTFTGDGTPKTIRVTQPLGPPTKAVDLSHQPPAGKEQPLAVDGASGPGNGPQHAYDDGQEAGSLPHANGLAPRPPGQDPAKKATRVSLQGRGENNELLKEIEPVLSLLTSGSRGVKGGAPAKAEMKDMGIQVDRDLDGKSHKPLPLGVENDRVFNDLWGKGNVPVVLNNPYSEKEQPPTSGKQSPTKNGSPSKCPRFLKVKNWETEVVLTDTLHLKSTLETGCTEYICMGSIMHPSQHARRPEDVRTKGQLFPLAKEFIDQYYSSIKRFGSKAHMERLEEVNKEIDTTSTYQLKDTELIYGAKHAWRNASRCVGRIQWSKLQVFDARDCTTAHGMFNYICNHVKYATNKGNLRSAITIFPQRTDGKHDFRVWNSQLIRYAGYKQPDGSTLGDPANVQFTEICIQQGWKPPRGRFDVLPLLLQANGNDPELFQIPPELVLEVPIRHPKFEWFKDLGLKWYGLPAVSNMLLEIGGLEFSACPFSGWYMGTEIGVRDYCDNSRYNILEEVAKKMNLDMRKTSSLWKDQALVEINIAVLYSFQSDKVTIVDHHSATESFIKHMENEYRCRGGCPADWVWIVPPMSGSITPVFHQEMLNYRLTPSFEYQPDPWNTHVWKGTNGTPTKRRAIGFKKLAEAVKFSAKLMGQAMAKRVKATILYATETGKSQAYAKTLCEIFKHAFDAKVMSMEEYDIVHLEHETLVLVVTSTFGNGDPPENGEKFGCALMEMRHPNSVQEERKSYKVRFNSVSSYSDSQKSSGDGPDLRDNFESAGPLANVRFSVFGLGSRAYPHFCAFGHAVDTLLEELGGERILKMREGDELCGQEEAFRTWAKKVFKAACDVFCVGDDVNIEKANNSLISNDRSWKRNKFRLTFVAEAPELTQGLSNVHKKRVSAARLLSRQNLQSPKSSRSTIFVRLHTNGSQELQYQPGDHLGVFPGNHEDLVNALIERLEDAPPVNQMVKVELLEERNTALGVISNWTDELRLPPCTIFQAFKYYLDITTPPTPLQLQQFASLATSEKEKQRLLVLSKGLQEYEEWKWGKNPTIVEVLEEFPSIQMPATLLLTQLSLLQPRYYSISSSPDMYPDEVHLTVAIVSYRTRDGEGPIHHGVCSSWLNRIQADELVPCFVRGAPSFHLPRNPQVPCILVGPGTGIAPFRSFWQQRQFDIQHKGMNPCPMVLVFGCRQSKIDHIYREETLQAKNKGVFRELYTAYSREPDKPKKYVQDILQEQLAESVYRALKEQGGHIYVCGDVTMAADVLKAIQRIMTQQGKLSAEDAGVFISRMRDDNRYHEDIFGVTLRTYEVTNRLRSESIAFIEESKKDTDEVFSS
Nitric oxide sythases; iNOS & nNOS (Homo sapiens), sequence (P29475 whole entry, looked up): as the sequence (P29475 whole entry) above
Nitric oxide sythases; iNOS & nNOS (Homo sapiens), sequence (P35228 whole entry, looked up): as the sequence (P35228 whole entry) above

Papp at 17 h, 200 µM [1] [×10⁻⁶ cm/s]	IC50 (Nitric oxide synthase 3) [µM]	IC50 (Nitric oxide synthase 1) [µM]	Ratio IC50 (Homo sapiens)	Ratio IC50 [2]	IC50 [3] [µM]	AUC(0-inf) [4] [ng·h/mL]	Cmax [5] [ng/mL]	half-life [6] [h]	half-life [7] [h]	AUC(0-inf) [8] [ng·h/mL]	Cmax [9] [ng/mL]	SMILES	Activity (BV-2)
	164	149	165	149	0.993							O=C(/C=C/c1ccc(Cl)c(Cl)c1)N[C@@H](Cc1ccc(F)cc1)C(=O)O	Active
1.23	46.6	40.3	52	45	0.892	3450	40.2	1.2	0.9	567	1000	COc1cc(/C=C/C(=O)N[C@H](Cc2ccc(O)cc2)C(=O)O)ccc1O	

Second part, the molecule before the results:

SMILES	Papp at 17 h, 200 µM [1] [×10⁻⁶ cm/s]	IC50 (Nitric oxide synthase 3) [µM]	IC50 (Nitric oxide synthase 1) [µM]	Ratio IC50 (Homo sapiens)	Ratio IC50 [2]	IC50 [3] [µM]	AUC(0-inf) [4] [ng·h/mL]	Cmax [5] [ng/mL]	half-life [6] [h]	half-life [7] [h]	AUC(0-inf) [8] [ng·h/mL]	Cmax [9] [ng/mL]	Activity (BV-2)
CC(=N)NCc1cccc(CN)c1 [1400W]	3.18												
O=C(/C=C/c1ccccc1Cl)N[C@@H](Cc1ccc(F)cc1)C(=O)O		147	126	180	153	0.82							Active
CC(C)C[C@H](NC(=O)/C=C/c1ccc(Cl)c(Cl)c1)C(=O)O		29.7	29.6	39	39	0.765							Active
